Active and inactive are the calls of the source. The rule behind the calls is not given here.
Tests used:
Mus musculus [1] = assay: Antiinflammatory activity in LPS-induced C57/BL6 mouse acute lung injury model assessed as reduction in macrophage infiltration at 20 mg/kg via oral gavage preincubated for 30 mins followed by LPS stimulation for 6 hrs by immunohistochemical staining based analysis; format: functional, organism-based; conditions: time 6.5 hrs
Outline: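 Same ALI model: 20 mg/kg oral, intratracheal LPS 5 mg/kg 30 min later, lungs at 6 h. Paraffin sections given citrate (pH 6.5) antigen retrieval, 3% H2O2 and 5% BSA block, anti-F4/80 12 h at 4 °C, HRP secondary, DAB and hematoxylin; F4/80 positivity quantified; n = 5 per group.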

J774.A1 [2] = assay: Inhibition of NF-kappaB pathway in LPS-induced mouse J774.A1 cells assessed as reduction in p65 nuclear translocation preincubated with compound for 2 hrs followed by LPS-stimulation and measured after 30 mins by Western blot analysis; format: cell-based; conditions: time 2.5 hrs
Mus musculus [3] = assay: Antiinflammatory activity in LPS-induced C57/BL6 mouse acute lung injury model assessed as decrease in TNF-alpha expression level at 20 mg/kg via oral gavage preincubated for 30 mins followed by LPS stimulation for 6 hrs by RT-qPCR method; format: functional, organism-based; conditions: time 6.5 hrs
Outline: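 Male C57BL/6 mice, six weeks old, n = 8 per group. Dosed 20 mg/kg orally 30 min before intratracheal LPS 5 mg/kg; dexamethasone 20 mg/kg as comparator. Lung tissue collected 6 h after LPS. RNA extracted with TRIzol; IL-6 and TNF-α transcripts by RT-qPCR, normalized to β-actin; n = 5 mice per group, mean ± SEM.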

Mus musculus [4] = assay: Protection against LPS-induced sepsis in C57/BL6 mouse model assessed as reduction in periarterial lymphatic sheath thickening at 20 mg/kg, po preincubated with compound followed by LPS stimulation for 1 hr by H and E staining based analysis; format: functional, organism-based
Outline: (§1)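 Mice given 20 mg/kg orally, then intraperitoneal LPS 20 mg/kg 1 h later; n = 12 per group. Kidney, liver, heart and spleen weighed; spleen sections H&E-stained for histology.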

J774.A1 [5] = assay: Cytotoxicity against mouse J774.A1 cells assessed as reduction in cell viability at 10 uM incubated for 24 hrs by MTT assay; format: functional, cell-based
Outline: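 J774A.1 macrophages exposed to 10 μM for 24 h; MTT at 5 mg/mL added for 4 h; absorbance read at 490 nm; viability expressed as percent of DMSO control.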

J774.A1 [6] = assay: Antiinflammatory activity in LPS-induced mouse J774.A1 cells assessed as inhibition of LPS-induced TNF-alpha release at 10 uM preincubated for 30 mins followed by LPS stimulation for 24 hrs by ELISA method; format: functional; conditions: time 24.5 hrs
Outline: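 J774A.1 macrophages pretreated 30 min at 10 μM, then challenged with LPS 0.5 μg/mL for 24 h at 37 °C, 5% CO2. Medium IL-6 and TNF-α measured by ELISA, normalized to total lysate protein.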

J774.A1 [7] = assay: Antiinflammatory activity in LPS-induced mouse J774.A1 cells assessed as inhibition of LPS-induced IL-6 release preincubated for 30 mins followed by LPS stimulation for 24 hrs by ELISA method; format: functional, cell-based
Outline: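 Dose-response in J774A.1 cells: 30 min pretreatment at 10, 5, 2.5 or 1.25 μM, then LPS 0.5 μg/mL for 24 h. IL-6 and TNF-α by ELISA, normalized to lysate protein; IC50 from the dose-response; 3 independent experiments, mean ± SEM.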

Mus musculus [8] = assay: Protection against LPS-induced sepsis in C57/BL6 mouse model assessed as reduction of obvious white pulp in spleen at 20 mg/kg, po preincubated with compound followed by LPS stimulation for 1 hr by H and E staining based analysis; format: functional, organism-based; outline: as §1
[9] = Cmax in rat at 1 mg/kg, iv; format: ADME, organism-based; design: dose 1 mg/kg, route iv; conditions: in vivo
Outline: (§2)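 Rats dosed intravenously at 1 mg/kg or orally at 10 mg/kg; plasma pharmacokinetic parameters AUC(0-t), Tmax, T1/2, Cmax and oral bioavailability F derived from the two routes.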

LX-2 = assay: Antiinflammatory activity in LPS-induced human LX2 cells assessed as inhibition of LPS-induced TNF-alpha release preincubated for 30 mins followed by LPS stimulation for 24 hrs by ELISA method; format: functional, cell-based
Outline: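 THP-1 or LX-2 cells in DMEM with 10% FBS, 37 °C, 5% CO2. Pretreated 30 min at 10, 5, 2.5 or 1.25 μM, then LPS 0.5 μg/mL for 24 h. IL-6 and TNF-α in medium measured by ELISA, normalized to lysate total protein; mean ± SEM of 3 independent experiments.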

J774.A1 [10] = assay: Inhibition of NF-kappaB pathway in LPS-induced mouse J774.A1 cells assessed as inhibition of IkappaB-alpha degradation preincubated with compound for 2 hrs followed by LPS-stimulation and measured after 30 mins by Western blot analysis; format: cell-based; conditions: dose 5-10 µM, time 2.5 hrs
Outline: (§3)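 J774A.1 cells preincubated with 10 or 5 μM or DMSO for 2 h, then LPS 0.5 μg/mL for 30 min. RIPA lysates run on 12.5% SDS-PAGE, transferred to PVDF, blocked with 5% milk; probed for IκB-α and p-p65, with GAPDH and p65 as loading controls; ECL detection; densitometry.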

[11] = Cmax in rat at 10 mg/kg, po; format: ADME, organism-based; design: dose 10 mg/kg, route po; conditions: in vivo; outline: as §2
Mus musculus [12] = assay: Protection against LPS-induced C57/BL6 mouse acute lung injury model assessed as reduction in lung wet/dry ratio at 20 mg/kg via oral gavage preincubated for 30 mins followed by LPS stimulation for 6 hrs; format: functional, organism-based; conditions: time 6.5 hrs
Outline: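 Mice dosed 20 mg/kg by gavage (dexamethasone 20 mg/kg comparator), intratracheal LPS 5 mg/kg 30 min later, killed at 6 h. Right upper lobe fixed in paraformaldehyde, H&E; lung wet/dry ratio; BALF protein, total cells and neutrophils counted; n = 5 mice per group, mean ± SEM.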

[13] = Half life in rat at 1 mg/kg, iv; format: ADME, organism-based; conditions: in vivo; outline: as §2
[14] = Oral bioavailability in rat at 10 mg/kg; format: ADME, organism-based; conditions: in vivo; outline: as §2
J774.A1 [15] = assay: Inhibition of NF-kappaB pathway in LPS-induced mouse J774.A1 cells assessed as inhibition of p65 phosphorylation preincubated with compound for 2 hrs followed by LPS-stimulation and measured after 30 mins by Western blot analysis; format: cell-based; conditions: dose 5-10 µM, time 2.5 hrs; outline: as §3
THP-1 = assay: Antiinflammatory activity in LPS-induced human THP-1 cells assessed as inhibition of LPS-induced TNF-alpha transcription preincubated for 0.5 hrs followed by LPS stimulation for 6 hrs by RT-qPCR method; format: functional, cell-based; conditions: dose 5-10 µM, time 6.5 hrs
Outline: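 J774A.1 or THP-1 cells pretreated 0.5 h at 10 or 5 μM, then LPS 0.5 μg/mL for 6 h. TRIzol RNA; IL-6, TNF-α and IL-1β transcripts by RT-qPCR, normalized to β-actin and control; 3 independent experiments, mean ± SEM.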

Mus musculus [16] = assay: Protection against LPS-induced sepsis in C57/BL6 mouse model assessed as reduction in spleen enlargement at 20 mg/kg, po preincubated with compound followed by LPS stimulation for 1 hr; format: functional, organism-based; outline: as §1
Mus musculus [17] = assay: Antiinflammatory activity in LPS-induced C57/BL6 mouse acute lung injury model assessed as decrease in IL-6 level in BALF at 20 mg/kg via oral gavage preincubated for 30 mins followed by LPS stimulation for 6 hrs by ELISA; conditions: time 6.5 hrs

- IC50 (J774.A1 [7]): 1330 nM
- Cmax [9]: 1360 ng/mL
- IC50 (LX-2): 2910 nM
- Cmax [11]: 1680 ng/mL
- half-life [13]: 8.9 h
- bioavailability [14]: 36.3%
SMILES: COc1cc2nccc(Oc3ccc(NC(=O)c4cn(-c5ccccc5)c5ccccc5c4=O)cc3)c2cc1OC
- Activity (Mus musculus [1]): Active
- inhibition (J774.A1 [2]): Active
- Activity (Mus musculus [3]): Active
- Activity (Mus musculus [4]): Active
- Activity (J774.A1 [5]): inactive
- inhibition at 10 µM (J774.A1 [6]): 82.6%
- inhibition (J774.A1 [7]; dose 1.25-10 µM, time 24.5 hrs): Dose-Dependent Effect
- Activity (Mus musculus [8]): Active
- inhibition (J774.A1 [10]): Dose-Dependent Effect
- Activity (Mus musculus [12]): Active
- inhibition (J774.A1 [15]): Dose-Dependent Effect
- inhibition (THP-1): Dose-Dependent Effect
- Activity (Mus musculus [16]): Active
- Activity (Mus musculus [17]): Active

Source: ChEMBL document CHEMBL5346889, “Discovery of 4-oxo-N-phenyl-1,4-dihydroquinoline-3-carboxamide derivatives as novel anti-inflammatory agents for the treatment of acute lung injury and sepsis” (Eur J Med Chem, 2023)
